Results published in ChEMBL document CHEMBL1914310, “Microbial transformations of diosgenin by the white-rot basidiomycete Coriolus versicolor” (2011).
Active and inactive are the calls of the source. The calls are words filed in the database; no cut-off is given here.

Key:
[1] = tested on: HEK293; test: Inhibition of human NF-kappaB in HEK cells by luciferase reporter gene assay; format: cell-based
How it was run: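 HEK293 cells with a chromosomally integrated luciferase reporter under an NF-κB response element. Pathway activation induced by human tumor necrosis factor. After incubation, treated cells were lysed in reporter lysis buffer. Luciferase light output was read on a luminometer.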

[2] = tested on: U-87MG ATCC; test: Cytotoxicity against human U87 cells after 48 hrs by XTT assay; format: functional, cell-based
How it was run: (§1)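 U87 glioma cells kept in ATCC-recommended medium with 10% FBS at 37 °C, 5% CO2. Seeded at 1000 cells/well, exposed to compounds for 48 h. XTT added, then plates held another 4 h at 37 °C. Viability read colorimetrically per the kit protocol; inhibition taken at 100 μM.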

[3] = Cytotoxicity against human U87 cells assessed as growth inhibition at 100 uM after 48 hrs by XTT assay; format: functional, U-87MG ATCC; conditions: U-87 MG, read-out: GI; how it was run: as §1

SMILES | inhibition [1] | Activity [2] | inhibition of growth at 100 µM [3] [%]
C[C@@H]1CC[C@@]2(OC1)O[C@H]1C[C@H]3[C@@H]4[C@H](O)C=C5C[C@@H](O)CC[C@]5(C)[C@H]4C[C@@H](O)[C@]3(C)[C@H]1[C@@H]2CO | inactive | – | –
C[C@@H]1CC[C@@]2(OC1)O[C@H]1C[C@H]3[C@@H]4CC[C@H]5C[C@@H](O)CC[C@]5(C)[C@H]4CC[C@]3(C)[C@H]1[C@@H]2C | inactive | – | –
C[C@@H]1CC[C@@]2(OC1)O[C@H]1C[C@H]3[C@H]4[C@H]([C@H](O)C[C@]3(C)[C@H]1[C@@H]2CO)[C@@]1(C)CC[C@H](O)CC1=C[C@@H]4O | inactive | – | –
CC(=O)O[C@H]1CC[C@@]2(C)C(=CC[C@H]3[C@@H]4C[C@@H]5O[C@]6(CC[C@@H](C)CO6)[C@@H](C)[C@@H]5[C@@]4(C)CC[C@@H]32)C1 | inactive | inactive | –
C[C@@H]1CC[C@@]2(OC1)O[C@H]1C[C@H]3[C@@H]4[C@@H](O)C=C5C[C@@H](O)CC[C@]5(C)[C@H]4C[C@@H](O)[C@]3(C)[C@H]1[C@@H]2CO | inactive | inactive | –
C[C@@H]1CC[C@@]2(OC1)O[C@H]1C[C@H]3[C@@H]4[C@@H](O)C=C5C[C@@H](O)CC[C@]5(C)[C@H]4CC[C@]3(C)[C@H]1[C@@H]2CO | inactive | inactive | 28.2
C[C@@H]1CC[C@@]2(OC1)O[C@H]1C[C@H]3[C@@H]4[C@@H](O)C=C5C[C@@H](O)CC[C@]5(C)[C@H]4C[C@@H](O)[C@]3(C)[C@H]1[C@@H]2C | inactive | inactive | –
C[C@@H]1CC[C@@]2(OC1)O[C@H]1C[C@H]3[C@@H]4CC=C5C[C@@H](O)CC[C@]5(C)[C@H]4CC[C@]3(C)[C@H]1[C@@H]2C | inactive | – | –
C[C@@H]1CC[C@@]2(OC1)O[C@H]1C[C@H]3[C@@H]4CCC5=CC(=O)CC[C@]5(C)[C@H]4CC[C@]3(C)[C@H]1[C@@H]2C | inactive | inactive | –
C[C@@H]1CC[C@@]2(OC1)O[C@H]1C[C@H]3[C@@H]4[C@@H](O)C=C5C[C@@H](O)CC[C@]5(C)[C@H]4CC[C@]3(C)[C@H]1[C@@H]2C | inactive | inactive | –
C[C@@H]1CC[C@@]2(OC1)O[C@H]1[C@H](O)[C@H]3[C@@H]4[C@H](O)C=C5C[C@@H](O)CC[C@]5(C)[C@H]4CC[C@]3(C)[C@H]1[C@@H]2CO | inactive | inactive | –
